The values that follow come from article PMC4028150 (Chembiochem : a European journal of chemical biology, 2013).

Where a SMILES comes first, the peptide text is derived from it. Where no end group is shown, it is not given here. Some results are limits rather than exact numbers.

For experiment [1], the system named is SCF^Skp2 (p27 ubiquitination). In words: In vitro p27 ubiquitination assay. In kind it is biochemical. The settings on record: E1, hCdc34 (E2), Cks1, p27 phosphorylated by cyclin E-Cdk2, SCF^Skp2; 2 hrs, 30°C; Figure S3.
The target of experiment [2] is SCF^Fbx4 (Fbx4-dependent TRF1 ubiquitination) (UniProt P54274). Briefly: In vitro TRF1 ubiquitination assay. Format: biochemical. The conditions noted are these: versus wild-type peptide (IC50 = 205.9 µM). In a few lines: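 TRF1ΔMyb (E. coli; Ni-NTA, tag cleaved, gel filtration, Mono-Q/Mono-S) was prelabelled with GST-cyclin B/Cdk1 in 50 mM Tris pH 8.0, 10 mM MgCl2, 10 mM ATP and 2 µCi [γ-33P]ATP for 1 hr, then kinase-depleted on glutathione resin. It was incubated with E1, UbcH5a, SCFFbx4, ubiquitin, methylated ubiquitin, energy-regenerating system and increasing peptide at 30°C for 2.5 hrs. SDS-PAGE and phosphorimaging followed. IC50 came from loss of polyubiquitination.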

For experiment [3], the target named is T1, TRF1_(TRFH) (residues 58-268) (UniProt P54274 58-268).
T1 sequence (looked up): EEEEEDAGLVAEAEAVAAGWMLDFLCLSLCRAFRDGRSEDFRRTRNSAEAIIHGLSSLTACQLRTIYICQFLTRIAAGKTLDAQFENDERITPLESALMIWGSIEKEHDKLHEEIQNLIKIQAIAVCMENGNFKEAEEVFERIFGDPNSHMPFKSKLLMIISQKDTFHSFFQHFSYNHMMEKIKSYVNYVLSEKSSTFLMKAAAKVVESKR
In words: fluorescence polarisation.

`CC[C@H](C)[C@H](NC(=O)[C@@H]1CCCN1C(=O)[C@@H](N)CCSC)C(=O)N[C@@H](Cc1ccccc1)C(=O)N[C@@H](Cc1c[nH]c2ccccc12)C(=O)N[C@@H](CCCCN)C(=O)N[C@@H](Cc1ccccc1)C(=O)N[C@@H](Cc1c[nH]cn1)C(=O)N[C@@H](CCCNC(=N)N)C(=O)N[C@@H](CCSC)C(=O)N[C@@H](CO)C(=O)N[C@@H](CCCCN)C(=O)N[C@@H](CCSC)C(=O)NCC(=O)N[C@H](C(=O)NCC(N)=O)[C@@H](C)O` [Design 1] (H-MPIFWKFHRMSKMGTG-NH2): the “effect on the ubiquitination of p27” value in experiment [1] is recorded as “no effect”. Moreover, in experiment [2], the “decrease of IC50 compared to wild-type peptide” value was “more than 6 fold”.

For the molecule MPIFWKFHRMSKMGTG-NH2 (designed binder, also: 7-hydroxycoumarin-3-carboxylic acid label, position not given here) [Design 1], the Kd in experiment [3] stood at 23.3 µM.

With MPIFWKAHRMSKMGTG-NH2 (designed binder, also: 7-hydroxycoumarin-3-carboxylic acid label, position not given here) [Design 3], the affinity in experiment [3], expressed as Kd, was 17.3 µM.

The molecule MPIAWKFHRMSKMGTG-NH2 (designed binder, also: 7-hydroxycoumarin-3-carboxylic acid label, position not given here) [Design 2] registered a Kd in experiment [3] of 47.8 µM.

The molecule MPCFYLAHEL-NH2 (also: 7-hydroxycoumarin-3-carboxylic acid label, position not given here) [Wild-Type peptide (Fbx4 residues 339-348)] had a Kd in experiment [3] of 41.8 µM.

Molecule SMTWRGKPAHMIFGKM-NH2 (also: 7-hydroxycoumarin-3-carboxylic acid label, position not given here) [Control 1] had a Kd in experiment [3] greater than 250 µM.

Molecule KKMDVCGGLSD-NH2 (also: 7-hydroxycoumarin-3-carboxylic acid label, position not given here) [Control 2] yielded a Kd in experiment [3] greater than 10000 µM.

The term Kd denotes the concentration at which binding is half-saturated.
